Compound activity (PubChem)
TMEM16A act – TMEM16A chloride channel activators or potentiators, primary screen, cell-based, HTS; AID 623877, 2012; B-score at 10 µM; HEK293 TMEM16A/YFP-H148Q/I152L, iodide quench fluorescence; hits give low values; actives 0.3% (n = 340,000);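 active = fluorescence-ratio B-score plate-corrected deviation score at least 3 library SD below zero, with starting fluorescence score within 5 deviations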;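 also: channel opened by trigger with iodide after compound preincubation; score built on the fluorescence ratio of max minus min over baseline; more negative score means more quench and so TMEM16A activation or potentiation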
VIM-2 inh – VIM-2 metallo-beta-lactamase inhibitors, primary screen, biochemical, epi-absorbance readout, Pseudomonas aeruginosa enzyme. purified VIM-2, nitrocefin hydrolysis, epi-absorbance fluorescence. AID 1527, 2009. inhibition, % at 5.6 µM. actives 0.89% (n = 290,000);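 active = inhibition above the mean of all tested compounds plus 3 SD, cutoff set per screening run, cut at about 7.5% in these data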;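 also: red hydrolysis product quenches plate fluorescence so inhibitors raise well fluorescence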
ANO1 block – TMEM16A chloride channel inhibitors, primary screen, cell-based, HTS. HEK293 TMEM16A/YFP iodide influx fluorescence, ionomycin. Anoctamin-1 (Mus musculus), Q8BHY3. normalized B-score (activity score, 25-100; higher = stronger inhibition) at 10 µM. actives 1.2% (n = 310,000). AID 588511, 2011;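 active = ratio plate-corrected score three or more library SD toward inhibition, starting fluorescence score within five deviations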;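 also: score derived from kinetic fluorescence span divided by baseline fluorescence per well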
IMP-1 inhibitor – IMP-1 metallo-beta-lactamase inhibitors, primary screen, biochemical, epi-absorbance readout, Pseudomonas aeruginosa enzyme. metallo-beta-lactamase IMP-1 (Pseudomonas aeruginosa). inhibition, % at 5.6 µM. actives 0.45% (n = 290,000). purified IMP-1, nitrocefin hydrolysis, epi-absorbance fluorescence;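 active = inhibition above the mean plus 3 SD of all compounds in the same screening run, cut at about 4.5% in these data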
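System: purified IMP-1 / Input: IMP-1 dispensed at 0.2 nM / Medium: 50 mM HEPES pH 7.1, 50 µM ZnSO4, 0.05% Brij 35 / Timing: 15 min enzyme–compound preincubation, then 25 min nitrocefin reaction, 25 °C / Technique: plate fluorescence quenching by hydrolysis product, ex 480/em 530 nm / Repeats: singlicate testing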
CHT inh – inhibitors of human choline transporter CHT; actives 0.86% (n = 310,000); AID 488975, 2010; High affinity choline transporter 1 (Homo sapiens), Q9GZV3; B-score at 10 µM; CHT-expressing cells, membrane potential dye, choline response; hits give low values;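 active = B-score over 3 SD under the library average, and starting fluorescence ratio not unusually high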;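 also: choline stimulus applied at its EC90 after an EC20 pre-addition; B-score computed on integrated fluorescence ratio after choline addition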
Target sequence (Q9GZV3 whole entry, looked up): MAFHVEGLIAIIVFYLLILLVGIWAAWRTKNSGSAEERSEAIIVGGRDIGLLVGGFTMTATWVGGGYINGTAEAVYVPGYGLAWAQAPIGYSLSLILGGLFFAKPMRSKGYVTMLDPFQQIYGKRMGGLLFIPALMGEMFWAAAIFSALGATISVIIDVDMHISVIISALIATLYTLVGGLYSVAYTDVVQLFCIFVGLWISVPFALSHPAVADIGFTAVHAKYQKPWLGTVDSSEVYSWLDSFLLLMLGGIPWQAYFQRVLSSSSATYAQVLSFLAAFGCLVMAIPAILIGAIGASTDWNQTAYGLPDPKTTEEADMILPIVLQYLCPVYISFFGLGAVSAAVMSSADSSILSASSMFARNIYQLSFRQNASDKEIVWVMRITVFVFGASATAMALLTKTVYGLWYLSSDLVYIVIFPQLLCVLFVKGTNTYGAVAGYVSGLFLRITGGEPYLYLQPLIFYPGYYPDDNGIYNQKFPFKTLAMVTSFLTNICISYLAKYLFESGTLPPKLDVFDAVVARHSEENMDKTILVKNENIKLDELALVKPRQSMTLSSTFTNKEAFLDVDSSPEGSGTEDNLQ
CHT allo act – CHT positive allosteric modulators, primary screen, cell-based, membrane potential dye, choline EC20 | CHT-expressing cells; hits give high values; LV-AA mutant CHT in HEK293 cells | B-score at 10 µM | actives 0.49% (n = 310,000);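 active = initial fluorescence not abnormally high and integrated response B-score, plate-corrected, over 3 SD above library mean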
A number is an active result; . = inactive; / = not tested or not shown. Compounds with a hit are over-represented: about 3.4% of the library has one in this group of screens.

SMILES | TMEM16A act | VIM-2 inh | ANO1 block | IMP-1 inhibitor | CHT inh | CHT allo act
COc1ccccc1OCc1nnc(SCC(=O)c2cc(Cl)ccc2OC)o1 | . | . | 100 | . | . | .
Cc1cccc(C)c1NC1=NCCCCC1 | . | . | . | . | . | .
Cc1ccc(S(=O)(=O)N2CCC[C@H]2C(=O)OCC(=O)c2ccc3c(c2)NC(=O)CO3)cc1 | . | . | 25 | . | . | .
O=C(COC(=O)CCN1C(=O)/C(=C\C=C\c2ccccc2)SC1=S)Nc1ccc(Br)cc1 | . | . | . | 5.5 | . | .
CCOC(=O)c1cnc2c(C)cc(C)cc2c1NCCCN1CCOCC1 | . | 9.6 | . | . | . | .
CCCNc1nc2ccccc2n2c(C)nnc12 | . | 11.1 | . | . | . | .
CC12CCC(=O)N1C(C(=O)Nc1nc3c(F)cc(F)cc3s1)CS2 (stereo unspecified) | . | . | . | 11 | . | .
COc1cc2[nH]c(=O)n(CCC(=O)N3CC=C(c4ccccc4)CC3)c(=O)c2cc1OC | . | . | . | . | . | .
CC1(C)CC[C@]2(C(=O)O)CC[C@]3(C)C(=CC[C@@H]4[C@@]5(C)CC[C@H](O[C@@H]6O[C@H](C(=O)O)[C@@H](O)[C@H](O[C@@H]7OC[C@H](O)[C@H](O)[C@H]7O)[C@H]6O)C(C)(C)[C@@H]5CC[C@]43C)[C@@H]2C1 | -16.9 | / | / | / | / | /
Cc1cc(OC(=O)c2c(F)cc(F)cc2F)nc(C)n1 | . | . | . | . | . | .
O=C(COc1ccc2c3c(c(=O)oc2c1)CCCC3)NCc1cccnc1 | . | 9.2 | . | . | . | .
Cc1cc(C(=O)N/N=C2\CC(=O)c3ccccc32)c(C)n1-c1ccccc1 | . | . | . | . | . | .
CC(=O)c1cccc(NC(=O)N2C3CCCC2CC(NC(=O)C2CC2)C3)c1 (stereo unspecified) | . | . | . | . | . | .
CCCn1c(SCC(=O)Nc2nnc(C)s2)nnc1C1CC1 | . | 7.8 | . | . | . | .
COC(=O)c1sc(-c2cccs2)cc1N | . | . | . | 12.6 | . | .
Cc1ccc(S(=O)(=O)N2CCN(S(=O)(=O)N3CCC(C)CC3)CC2)cc1C | . | . | . | . | . | .
O=C(c1ccc(COc2ccc(Cl)cc2)o1)N1CCN(Cc2ccc3c(c2)OCO3)CC1 | . | . | 25 | . | . | .
COc1cccc(Cn2c(=O)c3ccccc3n3nc(C)cc23)c1 | . | 9.1 | . | . | . | .
CCCSc1nc2cc(C)c(C)cc2n1CC(C)O (stereo unspecified) | . | . | . | . | . | .
Cc1cccc(-n2c(-c3csc(C)c3)n[nH]c2=S)c1 | . | 7.7 | . | . | . | .
COC(=O)c1cc(OC)c(OC)cc1NC(=O)c1ccc(C)o1 | . | 9.2 | . | . | . | .
CCCNc1ncnc2nc[nH]c12 | . | . | . | . | . | .
O=C(CSc1nnnn1-c1ccc(Cl)cc1)NC1CCS(=O)(=O)C1 (stereo unspecified) | . | / | / | / | / | /
C[C@H](CO)N1C[C@H](C)[C@@H](CN(C)C(=O)NC2CCCCC2)Oc2ccc(NC(=O)Nc3ccc(C(F)(F)F)cc3)cc2C1=O | -5.02 | / | / | / | / | /
O=c1cc(N2CCCCC2)c(-c2ccccc2)nn1Cc1c(Cl)cccc1Cl | -26 | . | 25 | . | . | .
SMILES | TMEM16A act | VIM-2 inh | ANO1 block | IMP-1 inhibitor | CHT inh | CHT allo act
N#Cc1c(-c2ccc(Cl)cc2)nc2n(c1=O)CCCS2 | . | . | . | . | . | .
Cc1ccc(S(=O)(=O)N/N=C2/CC(c3ccccc3)Oc3ccccc32)cc1[N+](=O)[O-] (stereo unspecified) | . | . | 100 | . | . | .
O=C(NCCCn1ccnc1)/C(=C/c1ccc(F)cc1)NC(=O)c1ccccc1 | . | . | . | . | . | .
NC(=S)N/N=C1\CCOc2ccc(Cl)cc21 | . | . | . | . | . | .
COc1cccc(CNC(=O)N2CCN(c3ccccc3C)CC2)c1 | . | . | . | . | . | .
CCN1CCN(CC(=O)Nc2ccc(C)c(Br)c2)CC1 | . | . | . | . | . | .
O=C(NCc1ccccc1Cl)c1cc(C(=O)C2CC2)c[nH]1 | . | . | . | . | . | .
O=C(c1ccc(N2CCN(C(=O)c3cccc(F)c3)CC2)cc1)c1cccc(F)c1 | . | . | . | . | . | .
